From ChEMBL document CHEMBL1146260, “Synthesis and antifungal activity of 1H-indole-4,7-diones” (2007)
In brackets after ≈: the same amount, converted by molar mass.

Columns and labels:
Type in all cases: functional
Candida tropicalis = experiment: Antifungal activity against Candida tropicalis Berkout KCCM 50662 after 1 day by 2-fold broth dilution method; details: KCCM 50662, 24 h
Outline: (§1)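 MIC by 2-fold broth dilution in modified Sabouraud dextrose broth; inoculum about 1 · 10⁵ cells/mL; final drug concentrations […]; 37 °C, read after 1 day; 5-fluorocytosine run as standard agent.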

Candida albicans = experiment: Antifungal activity against Candida albicans Berkout KCCM 50235 after 1 day by 2-fold broth dilution method; details: KCCM 50235, 24 h; outline: as §1
Pichia kudriavzevii = experiment: Antifungal activity against Candida krusei Berkout KCCM 11655 after 1 day by 2-fold broth dilution method; details: KCCM 11655, 24 h; outline: as §1
Aspergillus niger = experiment: Antifungal activity against Aspergillus niger KCTC 1231 after 2 days by 2-fold broth dilution method; details: KCTC 1231, 48 h
Outline: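 Two-fold broth dilution MIC in modified Sabouraud dextrose broth, inoculum about 1 · 10⁵ cells/mL, final agent range […]; incubated at 37 °C, MIC read after 2 days; 5-fluorocytosine as standard agent.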

Cryptococcus neoformans = experiment: Antifungal activity against Cryptococcus neoformans KCCM 50564 after 1 day by 2-fold broth dilution method; details: KCCM 50564, 24 h; outline: as §1

Row | SMILES | MIC (Candida tropicalis) [mg/L] | MIC (Candida albicans) [mg/L] | MIC (Pichia kudriavzevii) [mg/L] | MIC (Aspergillus niger) [mg/L] | MIC (Cryptococcus neoformans) [mg/L]
1 | COC(=O)c1cn(-c2ccc(C(C)C)cc2)c2c1C(=O)C(C)=C(C)C2=O | 12.5 (≈ 35.6 µM) | 12.5 (≈ 35.6 µM) | 100 (≈ 285 µM) | 3.2 (≈ 9.11 µM) | 100 (≈ 285 µM)
2 | COC(=O)c1cn(-c2ccc(F)cc2)c2c1C(=O)C(C)=C(C)C2=O | > 100 | > 100 | 3.2 (≈ 9.78 µM) | 12.5 (≈ 38.2 µM) | 3.2 (≈ 9.78 µM)
3 | O=C1C(Sc2cccc(Cl)c2)=C(Sc2cccc(Cl)c2)C(=O)c2[nH]ccc21 | 1.6 (≈ 3.7 µM) | 6.3 (≈ 14.6 µM) | 25 (≈ 57.8 µM) | 25 (≈ 57.8 µM) | 3.2 (≈ 7.4 µM)
4 | O=C1C(Sc2ccc(O)cc2)=C(Sc2ccc(O)cc2)C(=O)c2[nH]ccc21 | 50 (≈ 126 µM) | 50 (≈ 126 µM) | > 100 | > 100 | 25 (≈ 63.2 µM)
5 | COC(=O)c1cn(C)c2c1C(=O)C(C)=C(C)C2=O | > 100 | > 100 | 3.2 (≈ 12.9 µM) | > 100 | 1.6 (≈ 6.47 µM)
6 | COC(=O)C(C#N)C1=C(Cl)C(=O)C(C)=C(C)C1=O (stereo not given) | > 100 | > 100 | 100 (≈ 374 µM) | > 100 | 6.3 (≈ 23.5 µM)
7 | COC(=O)c1cn(-c2ccc(Br)cc2)c2c1C(=O)C(C)=C(C)C2=O | 6.3 (≈ 16.2 µM) | 50 (≈ 129 µM) | 50 (≈ 129 µM) | 3.2 (≈ 8.24 µM) | 50 (≈ 129 µM)
8 | O=C1C(Sc2ccc(F)c(F)c2)=C(Sc2ccc(F)c(F)c2)C(=O)c2[nH]ccc21 | > 100 | > 100 | 12.5 (≈ 28.7 µM) | > 100 | 50 (≈ 115 µM)
9 | Nc1nc(=O)[nH]cc1F [FLUCYTOSINE] | 12.5 (≈ 96.8 µM) | 6.3 (≈ 48.8 µM) | 6.3 (≈ 48.8 µM) | 50 (≈ 387 µM) | 12.5 (≈ 96.8 µM)
10 | COC(=O)c1cn(-c2ccccc2)c2c1C(=O)C(C)=C(C)C2=O | 12.5 (≈ 40.4 µM) | 3.2 (≈ 10.3 µM) | 1.6 (≈ 5.17 µM) | 25 (≈ 80.8 µM) | 6.3 (≈ 20.4 µM)
11 | O=C1C(Sc2ccc(F)cc2)=C(Sc2ccc(F)cc2)C(=O)c2[nH]ccc21 | 25 (≈ 62.6 µM) | > 100 | 3.2 (≈ 8.01 µM) | 100 (≈ 250 µM) | 6.3 (≈ 15.8 µM)
12 | Cc1ccc(SC2=C(Sc3ccc(C)c(C)c3)C(=O)c3[nH]ccc3C2=O)cc1C | > 100 | > 100 | > 100 | 100 (≈ 238 µM) | 50 (≈ 119 µM)
13 | CCc1ccc(-n2cc(C(=O)OC)c3c2C(=O)C(C)=C(C)C3=O)cc1 | 50 (≈ 148 µM) | 25 (≈ 74.1 µM) | 50 (≈ 148 µM) | 3.2 (≈ 9.48 µM) | 50 (≈ 148 µM)
14 | COC(=O)c1cn(-c2ccc(OC)cc2)c2c1C(=O)C(C)=C(C)C2=O | 50 (≈ 147 µM) | > 100 | 3.2 (≈ 9.43 µM) | > 100 | 100 (≈ 295 µM)
15 | COC(=O)c1cn(-c2ccc(C)cc2)c2c1C(=O)C(C)=C(C)C2=O | > 100 | > 100 | 3.2 (≈ 9.9 µM) | > 100 | 0.8 (≈ 2.47 µM)
16 | CCOC(=O)C(C#N)C1=C(Cl)C(=O)C(C)=C(C)C1=O (stereo not given) | > 100 | > 100 | 100 (≈ 355 µM) | > 100 | 25 (≈ 88.7 µM)
17 | COC(=O)c1cn(-c2ccc(Cl)cc2)c2c1C(=O)C(C)=C(C)C2=O | 12.5 (≈ 36.4 µM) | 12.5 (≈ 36.4 µM) | 0.8 (≈ 2.33 µM) | 25 (≈ 72.7 µM) | 12.5 (≈ 36.4 µM)
18 | COC(=O)c1cn(-c2ccc(I)cc2)c2c1C(=O)C(C)=C(C)C2=O | 12.5 (≈ 28.7 µM) | 25 (≈ 57.4 µM) | 50 (≈ 115 µM) | 100 (≈ 230 µM) | 50 (≈ 115 µM)
19 | O=C1C(Sc2ccccc2)=C(Sc2ccccc2)C(=O)c2[nH]ccc21 | > 100 | > 100 | > 100 | 50 (≈ 138 µM) | 12.5 (≈ 34.4 µM)
20 | CCOC(=O)c1cn(C)c2c1C(=O)C(C)=C(C)C2=O | 25 (≈ 95.7 µM) | > 100 | 50 (≈ 191 µM) | > 100 | 100 (≈ 383 µM)
21 | O=C1C(Sc2ccc(Cl)cc2)=C(Sc2ccc(Cl)cc2)C(=O)c2[nH]ccc21 | 12.5 (≈ 28.9 µM) | > 100 | 25 (≈ 57.8 µM) | > 100 | 3.2 (≈ 7.4 µM)
22 | Cc1cccc(SC2=C(Sc3cccc(C)c3)C(=O)c3[nH]ccc3C2=O)c1 | 12.5 (≈ 31.9 µM) | > 100 | > 100 | 50 (≈ 128 µM) | 3.2 (≈ 8.17 µM)
23 | O=C1C(Sc2ccc(Br)cc2)=C(Sc2ccc(Br)cc2)C(=O)c2[nH]ccc21 | > 100 | > 100 | > 100 | 12.5 (≈ 24 µM) | 3.2 (≈ 6.14 µM)
24 | COC(=O)c1cn(-c2ccc(C)c(C)c2)c2c1C(=O)C(C)=C(C)C2=O | > 100 | 12.5 (≈ 37.1 µM) | 0.8 (≈ 2.37 µM) | 6.3 (≈ 18.7 µM) | 1.6 (≈ 4.74 µM)
25 | COC(=O)c1cn(-c2ccc(OC(F)(F)F)cc2)c2c1C(=O)C(C)=C(C)C2=O | > 100 | > 100 | 6.3 (≈ 16 µM) | 3.2 (≈ 8.14 µM) | 1.6 (≈ 4.07 µM)
